From ChEMBL document CHEMBL4043195, “Development of water-soluble 3,5-dinitrophenyl tetrazole and oxadiazole antitubercular agents” (Bioorg Med Chem, 2017)
Converted amounts (≈) assume the structure as drawn.

Assays:
Mycobacterium kansasii [1] = test: Antimycobacterial activity against Mycobacterium kansasii CNCTC My 235/80 incubated for 14 days by micromethod; assay type: functional; settings: for MIC99: Mycobacterium kansasii, CNCTC My 235/80, 336 h
Outline: (§1)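 M. kansasii MIC by micromethod in Sula's semisynthetic medium. Inoculum was a 1.0 McFarland suspension diluted 10^-4, 0.1 mL per well. Compounds were dissolved in DMSO and tested at 32 to 0.03 µM in twofold steps. […] INH and RIF were reference drugs.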

Mycobacterium kansasii [2] = test: Antimycobacterial activity against Mycobacterium kansasii 6509/96 incubated for 14 days by micromethod; assay type: functional; settings: for MIC99: Mycobacterium kansasii, 6509/96, 336 h; outline: as §1
Mycobacterium avium = test: Antimycobacterial activity against Mycobacterium avium CNCTC My 330/88 incubated for 14 days by micromethod; assay type: functional; settings: for MIC99: Mycobacterium avium, CNCTC My 330/88, 336 h
Outline: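 Micromethod MIC assay in Sula's semisynthetic medium. The inoculum was a 1.0 McFarland suspension diluted 10^-5, with 0.1 mL added per well. Compounds were dissolved in DMSO and tested at 1000 to 1 µM in two-fold steps. Plates were incubated at 37 °C for 14 days. […] INH and RIF were the reference drugs.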

[3] = system: Mycobacterium tuberculosis; test: Antimycobacterial activity against Mycobacterium tuberculosis H37Rv CNCTC My 331/88 incubated for 14 days by micromethod; assay type: functional; settings: for MIC99: Mycobacterium tuberculosis, H37Rv CNCTC My 331/88, 336 h
Outline: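 Strain H37Rv was tested in Sula's semisynthetic medium by micromethod. The basic suspension was set to 1.0 McFarland and diluted 10^-3, with 0.1 mL added per well. Compounds were added from DMSO at 32 to 0.03 µM. […] INH and RIF were used as standards.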

[4] = system: Mycobacterium tuberculosis; test: Antimycobacterial activity MDR/XDR against Mycobacterium tuberculosis isolate Praha 131 incubated for 14 days by micromethod; assay type: functional; settings: for MIC99: isolate Praha 131, 336 h
[5] = system: Mycobacterium tuberculosis; test: Antimycobacterial activity MDR/XDR against Mycobacterium tuberculosis isolate 9449/2007 incubated for 14 days by micromethod; assay type: functional; settings: for MIC99: isolate 9449/2007, 336 h
[6] = system: Mycobacterium tuberculosis; test: Antimycobacterial activity MDR/XDR against Mycobacterium tuberculosis isolate 7357/1998 incubated for 14 days by micromethod; assay type: functional; settings: for MIC99: isolate 7357/1998, 336 h
[7] = system: Mycobacterium tuberculosis; test: Antimycobacterial activity MDR/XDR against Mycobacterium tuberculosis isolate 8666/2010 incubated for 14 days by micromethod; assay type: functional; settings: for MIC99: isolate 8666/2010, 336 h
[8] = system: Mycobacterium tuberculosis; test: Antimycobacterial activity MDR/XDR against Mycobacterium tuberculosis isolate Praha 4 incubated for 14 days by micromethod; settings: isolate Praha 4, 336 h
[9] = system: Mycobacterium tuberculosis; test: Antimycobacterial activity MDR/XDR against Mycobacterium tuberculosis isolate Praha 1 incubated for 14 days by micromethod; assay type: functional; settings: for MIC99: isolate Praha 1, 336 h
[10] = system: Mycobacterium tuberculosis; test: microbe, parasite or virus in culture; settings: isolate 234/2005, 336 h
[11] = Cytotoxicity against human A431 cells assessed as cell viability at 30 uM incubated for 48 hrs by CellTiter 96 aqueous one solution cell proliferation assay; assay type: cell-based, A-431; settings: read-out: Activity
Outline: (§2)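 Caco-2, HepG2, A431 and COS-1 cells were exposed 48 h to compound or DMSO vehicle (0.1%) in Opti-MEM reduced-serum medium. MTS reagent was added for 4 h and formazan absorbance read at 490 nm. A 10% SDS toxic control was added 45 min before MTS. Vehicle and SDS were set to 100% and 0% viability; values given as relative viability at 30 µM. Triplicates, repeated at least three times.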

A-431 = test: Cytotoxicity against human A431 cells assessed as reduction in cell viability incubated for 48 hrs by CellTiter 96 aqueous one solution cell proliferation assay; assay type: cell-based; settings: A-431, 48 h; outline: as §2
Caco-2 = test: Cytotoxicity against human Caco2 cells assessed as reduction in cell viability incubated for 48 hrs by CellTiter 96 aqueous one solution cell proliferation assay; assay type: cell-based; settings: Caco-2, 48 h; outline: as §2
COS-1 = test: Cytotoxicity against African green monkey COS1 cells assessed as reduction in cell viability incubated for 48 hrs by CellTiter 96 aqueous one solution cell proliferation assay; assay type: cell-based; settings: Chlorocebus aethiops, COS-1, 48 h; outline: as §2
[12] = Cytotoxicity against human Caco2 cells assessed as cell viability at 30 uM incubated for 48 hrs by CellTiter 96 aqueous one solution cell proliferation assay; assay type: cell-based; settings: Caco-2 cells, read-out: Activity; outline: as §2
[13] = Solubility in pH 3.0 citrate buffer by HPLC method; assay type: physicochemical
Outline: (§3)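 Salt (15 mg) was shaken 2 h at room temperature in 1 mL 0.05 M citrate pH 3, 1 mL 0.1 M acetate pH 5, or 5 mL PBS pH 7.4. Suspensions were decanted and filtered (0.22 µm PTFE). Citrate and acetate solutions were diluted 500-fold in water/acetonitrile 1:1. Analysis by HPLC with diode-array detection on a C18 column at 30 °C. At least 4 repeats.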

[14] = Solubility in pH 7.4 PBS buffer by HPLC method; assay type: physicochemical; outline: as §3
[15] = Cytotoxicity against human HepG2 cells assessed as cell viability at 30 uM incubated for 48 hrs by CellTiter 96 aqueous one solution cell proliferation assay; assay type: cell-based; settings: read-out: Activity; outline: as §2
[16] = Solubility in pure water at room temperature by HPLC method; assay type: physicochemical
HepG2 = test: Cytotoxicity against human HepG2 cells assessed as reduction in cell viability incubated for 48 hrs by CellTiter 96 aqueous one solution cell proliferation assay; assay type: cell-based; settings: HepG2, 48 h; outline: as §2
[17] = Solubility in pH 5 acetate buffer by HPLC method; assay type: physicochemical; outline: as §3
[18] = Cytotoxicity against African green monkey COS1 cells assessed as cell viability at 30 uM incubated for 48 hrs by CellTiter 96 aqueous one solution cell proliferation assay; assay type: cell-based; settings: chlorocebus aethiops, COS-1 cells; read-out: Activity; outline: as §2

Compound	MIC99 (Mycobacterium kansasii [2])	MIC99 (Mycobacterium kansasii [1])	MIC99 (Mycobacterium avium)	MIC99 [3]	other results
O=[N+]([O-])c1cc(CSc2nnc(CCCCCN3CCN(Cc4ccccc4)CC3)o2)cc([N+](=O)[O-])c1	2 µM (≈ 1.05 µg/mL)	–	–	–	MIC>99 (Mycobacterium kansasii [1]): 2 µM (≈ 1.05 µg/mL); MIC>99 (Mycobacterium avium): 16 µM (≈ 8.43 µg/mL); MIC>99 [3]: 1 µM (≈ 0.527 µg/mL)
CN1CCN(CCCSc2nnc(-c3cc([N+](=O)[O-])cc([N+](=O)[O-])c3)o2)CC1	> 32 µM	16 µM (≈ 6.54 µg/mL)	125 µM (≈ 51.1 µg/mL)	> 32 µM	–
NCC[C@H](O)C(=O)N[C@@H]1C[C@H](N)[C@@H](O[C@H]2O[C@H](CN)[C@@H](O)[C@H](O)[C@H]2O)[C@H](O)[C@H]1O[C@H]1O[C@H](CO)[C@@H](O)[C@H](N)[C@H]1O [AMIKACIN]	–	–	–	–	MIC99 [4]: > 32 µM
O=[N+]([O-])c1cc(-c2nnc(SCCCN3CCN(Cc4ccccc4)CC3)o2)cc([N+](=O)[O-])c1	0.5 µM (≈ 0.242 µg/mL)	1 µM (≈ 0.485 µg/mL)	2 µM (≈ 0.969 µg/mL)	0.125 µM (≈ 0.0606 µg/mL)	–
O=[N+]([O-])c1cc(-c2nnn(CCCN3CCN(Cc4ccccc4)CC3)n2)cc([N+](=O)[O-])c1	1 µM (≈ 0.452 µg/mL)	2 µM (≈ 0.905 µg/mL)	8 µM (≈ 3.62 µg/mL)	1 µM (≈ 0.452 µg/mL)	–
CN[C@@H]1[C@H](O[C@H]2[C@H](O[C@H]3[C@H](O)[C@@H](O)[C@H](N=C(N)N)[C@@H](O)[C@@H]3N=C(N)N)O[C@@H](C)[C@]2(O)C=O)O[C@@H](CO)[C@H](O)[C@H]1O [STREPTOMYCIN]	–	–	–	–	MIC99 [5]: > 32 µM; MIC99 [6]: > 32 µM; MIC99 [4]: > 32 µM; MIC99 [7]: > 32 µM; MIC99 [8]: > 32 µM
CN1CCN(CCCCCc2nnc(SCc3cc([N+](=O)[O-])cc([N+](=O)[O-])c3)o2)CC1	> 32 µM	> 32 µM	250 µM (≈ 113 µg/mL)	32 µM (≈ 14.4 µg/mL)	–
CO[C@H]1/C=C/O[C@@]2(C)Oc3c(C)c(O)c4c(O)c(c(/C=N/N5CCN(C)CC5)c(O)c4c3C2=O)NC(=O)/C(C)=C\C=C\[C@H](C)[C@H](O)[C@@H](C)[C@@H](O)[C@@H](C)[C@H](OC(C)=O)[C@@H]1C [RIFAMPIN]	0.125 µM (≈ 0.103 µg/mL)	0.25 µM (≈ 0.206 µg/mL)	32 µM (≈ 26.3 µg/mL)	0.25 µM (≈ 0.206 µg/mL)	MIC99 [5]: > 8 µM; MIC99 [9]: > 8 µM; MIC99 [6]: > 8 µM; MIC99 [10]: > 8 µM; MIC99 [4]: > 8 µM; MIC99 [7]: > 8 µM; MIC99 [8]: > 8 µM
O=[N+]([O-])c1cc(-c2nnc(SCCCN3CCOCC3)o2)cc([N+](=O)[O-])c1	16 µM (≈ 6.33 µg/mL)	8 µM (≈ 3.16 µg/mL)	125 µM (≈ 49.4 µg/mL)	8 µM (≈ 3.16 µg/mL)	–
CN1CCN(CCCc2nnc(SCc3cc([N+](=O)[O-])cc([N+](=O)[O-])c3)o2)CC1	> 32 µM	> 32 µM	1000 µM (≈ 422 µg/mL)	> 32 µM	–
O=[N+]([O-])c1cc(CSc2nnc(CCCN3CCCCC3)o2)cc([N+](=O)[O-])c1	16 µM (≈ 6.52 µg/mL)	16 µM (≈ 6.52 µg/mL)	250 µM (≈ 102 µg/mL)	16 µM (≈ 6.52 µg/mL)	–
O=[N+]([O-])c1cc(-c2nnn(CCCN3CCCCC3)n2)cc([N+](=O)[O-])c1	16 µM (≈ 5.78 µg/mL)	16 µM (≈ 5.78 µg/mL)	62.5 µM (≈ 22.6 µg/mL)	4 µM (≈ 1.45 µg/mL)	–
O=[N+]([O-])c1cc(-c2nnn(CCCN3CCOCC3)n2)cc([N+](=O)[O-])c1	16 µM (≈ 5.81 µg/mL)	16 µM (≈ 5.81 µg/mL)	500 µM (≈ 182 µg/mL)	16 µM (≈ 5.81 µg/mL)	–
NNC(=O)c1ccncc1 [ISONIAZID]	4 µM (≈ 0.549 µg/mL)	> 250 µM	> 250 µM	–	–
O=[N+]([O-])c1cc(CSc2nnc(CCCN3CCN(Cc4ccccc4)CC3)o2)cc([N+](=O)[O-])c1	2 µM (≈ 0.997 µg/mL)	2 µM (≈ 0.997 µg/mL)	32 µM (≈ 16 µg/mL)	2 µM (≈ 0.997 µg/mL)	–
CN1CCN(CCCn2nnc(-c3cc([N+](=O)[O-])cc([N+](=O)[O-])c3)n2)CC1	> 32 µM	32 µM (≈ 12 µg/mL)	250 µM (≈ 94.1 µg/mL)	> 32 µM	–
CC1COc2c(N3CCN(C)CC3)c(F)cc3c(=O)c(C(=O)O)cn1c23 (stereo not drawn) [OFLOXACIN]	–	–	–	–	MIC99 [8]: > 16 µM
O=[N+]([O-])c1cc(-c2nnc(SCCCN3CCCCC3)o2)cc([N+](=O)[O-])c1	16 µM (≈ 6.29 µg/mL)	32 µM (≈ 12.6 µg/mL)	62.5 µM (≈ 24.6 µg/mL)	8 µM (≈ 3.15 µg/mL)	–
O=[N+]([O-])c1cc(CSc2nnc(CCCCCN3CCCCC3)o2)cc([N+](=O)[O-])c1	32 µM (≈ 13.9 µg/mL)	16 µM (≈ 6.97 µg/mL)	62.5 µM (≈ 27.2 µg/mL)	16 µM (≈ 6.97 µg/mL)	–
Cl.Cl.O=[N+]([O-])c1cc(CSc2nnc(CCCCCN3CCN(Cc4ccccc4)CC3)o2)cc([N+](=O)[O-])c1	–	2 µM	32 µM	2 µM	viability at 48 h, 30 µM [11]: 86%; MIC99 [5]: 2 µM; IC50 (A-431): > 30 µM; IC50 (Caco-2): > 30 µM; IC50 (COS-1): > 30 µM; viability at 48 h, 30 µM [12]: 105%; solubility [13]: 18000 µM; solubility [14]: 113 µM; MIC99 [9]: 2 µM; MIC99 [6]: 2 µM; MIC>99 (Mycobacterium kansasii [2]): 2 µM; viability at 48 h, 30 µM [15]: 112%; solubility [16]: 17100 µM; MIC99 [10]: 2 µM; MIC99 [4]: 2 µM; MIC99 [7]: 2 µM; IC50 (HepG2): > 30 µM; solubility [17]: 9000 µM; MIC99 [8]: 2 µM; viability at 48 h, 30 µM [18]: 99%
O=[N+]([O-])c1cc(CSc2nnc(CCCCCN3CCOCC3)o2)cc([N+](=O)[O-])c1	8 µM (≈ 3.5 µg/mL)	8 µM (≈ 3.5 µg/mL)	125 µM (≈ 54.7 µg/mL)	8 µM (≈ 3.5 µg/mL)	–
O=[N+]([O-])c1cc(CSc2nnc(CCCN3CCOCC3)o2)cc([N+](=O)[O-])c1	8 µM (≈ 3.28 µg/mL)	8 µM (≈ 3.28 µg/mL)	500 µM (≈ 205 µg/mL)	8 µM (≈ 3.28 µg/mL)	–
GENTAMICIN	–	–	–	–	MIC>99 [5]: 1 µM; MIC>99 [9]: 1 µM; MIC>99 [6]: 1 µM; MIC>99 [4]: > 8 µM; MIC>99 [7]: 2 µM
